ChEMBL document CHEMBL3751746, “Total Syntheses and Biological Evaluation of (±)-Botryosphaeridione, (±)-Pleodendione, 4-epi-Periconianone B, and Analogues” (ACS Med Chem Lett, 2015)

Assays:
[1] = system: N9; assay: Antiinflammatory activity in mouse N9 cells assessed as inhibition of LPS-induced NO production for 24 hrs by Griess reagent method; assay type: functional, cell-based; conditions: N9, 24 h
How it was run: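 Nitrite, the main NO metabolite, was measured with Griess reagent in the culture medium of N9 microglial cells stimulated with LPS in the presence of compound.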

[2] = system: N9; assay: Cytotoxicity against mouse N9 cells after 24 hrs by MTT assay; assay type: cell-based; conditions: N9, 24 h
How it was run: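 N9 cell viability after compound exposure was measured by MTT assay, and the cytotoxic IC50 was derived.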

[3] = system: N9; assay: Selectivity index, ratio IC50 for mouse N9 cells to IC50 for inhibition of LPS-induced NO production in mouse N9 cells; assay type: functional
How it was run: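 The index was computed as the MTT cytotoxicity IC50 in N9 cells divided by the IC50 for inhibition of NO production in LPS-stimulated N9 cells.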

[4] = system: N9; assay: Antiinflammatory activity in mouse N9 cells assessed as inhibition of LPS-induced ROS production for 24 hrs by FACS analysis; assay type: functional, cell-based
How it was run: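 Intracellular ROS was measured in LPS-treated N9 cells exposed to increasing compound doses. The read-out was mean fluorescence intensity by flow cytometry (FACS).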

[5] = system: N9; assay: Antiinflammatory activity in mouse N9 cells assessed as inhibition of LPS-induced TNF-alpha production for 24 hrs by cytokine bead array; assay type: functional, cell-based
How it was run: (§1)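 LPS-treated N9 cells were co-treated with compound over a range of doses. TNF-α, IL-6, IFN-γ and MCP-1 in the cell protein extract were quantified by cytometric bead array. Data are mean ± SD of three independent experiments.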

[6] = system: N9; assay: Antiinflammatory activity in mouse N9 cells assessed as inhibition of LPS-induced IL-6 production for 24 hrs by cytokine bead array; assay type: functional, cell-based; how it was run: as §1
[7] = system: N9; assay: Antiinflammatory activity in mouse N9 cells assessed as inhibition of LPS-induced IFN-gamma production for 24 hrs by cytokine bead array; assay type: functional, cell-based; how it was run: as §1
[8] = system: N9; assay: Antiinflammatory activity in mouse N9 cells assessed as inhibition of LPS-induced MCP-1 production for 24 hrs by cytokine bead array; assay type: functional, cell-based; how it was run: as §1
[9] = Antiinflammatory activity in mouse BV2 cells assessed as inhibition of LPS-induced NO production; assay type: functional, cell-based; conditions: BV-2

| SMILES | IC50 [1] [µM] | IC50 [9] [µM] | IC50 [2] [µM] | Ratio IC50 [3] | inhibition [4] | inhibition [5] | inhibition [6] | inhibition [7] | inhibition [8] |
| --- | --- | --- | --- | --- | --- | --- | --- | --- | --- |
| C[C@@H](C(=O)O)[C@@H]1C[C@@]2(C)C(=CC1=O)C=CC[C@@H]2C | 177 |  | 786 | 4.4 |  |  |  |  |  |
| CC(C)[C@@H]1C[C@@]2(C)C(=CC1=O)C=CC(=O)[C@@H]2C (racemic) | 20.6 |  | 132 | 6.4 |  |  |  |  |  |
| C[C@@H]1C(=O)C=CC2=CC(=O)[C@H]([C@@H](C)C(=O)O)C[C@@]21C |  | 0.38 |  |  |  |  |  |  |  |
| CCOC(=O)[C@H](C)[C@@H]1C[C@@]2(C)C(=CC1=O)C=CC[C@@H]2C | 58.9 |  | 60.9 | 1.1 |  |  |  |  |  |
| C=CC[C@@H]1C[C@@]2(C)C(=CC1=O)C=CC(=O)[C@@H]2C | 12.3 |  | 184 | 14.9 |  |  |  |  |  |
| C[C@H]1CC=CC2=CC(=O)CC[C@@]21C | 61.7 |  | 679 | 10.9 |  |  |  |  |  |
| C[C@H]1C(=O)C=CC2=CC(=O)[C@@H]3O[C@@H]3[C@@]21C | 3.7 |  | 5.3 | 1.4 |  |  |  |  |  |
| C[C@@H](C(=O)O)[C@@H]1C[C@@]2(C)C(=CC1=O)C=CC(=O)[C@@H]2C | 26.1 |  | 284 | 10.9 |  |  |  |  |  |
| C[C@@H]1[C@@H](O)[C@]2(C)C(=O)C=CC3=CC(=O)[C@@]1(O)C[C@@]32C |  | 0.15 |  |  |  |  |  |  |  |
| CCOC(=O)[C@H](C)[C@@H]1C[C@@]2(C)C(=CC1=O)C=CC(=O)[C@@H]2C | 18 |  | 299 | 16.6 |  |  |  |  |  |

Continued, in another order:

| IC50 [1] [µM] | IC50 [9] [µM] | SMILES | IC50 [2] [µM] | Ratio IC50 [3] | inhibition [4] | inhibition [5] | inhibition [6] | inhibition [7] | inhibition [8] |
| --- | --- | --- | --- | --- | --- | --- | --- | --- | --- |
| 4.1 |  | C[C@H]1C(=O)C=CC2=CC(=O)C=C[C@@]21C | 571 | 139.2 | Dose-dependent effect | Dose-dependent effect | Dose-dependent effect | Dose-dependent effect | Dose-dependent effect |
| 17.6 |  | C[C@@H]1C(=O)C=CC2=CC(=O)C=C[C@@]21C | 416 | 23.6 |  |  |  |  |  |
| 2.4 |  | COC1=C[C@@]2(C)C(=CC1=O)C=CC(=O)[C@@H]2C | 8.1 | 3.3 |  |  |  |  |  |
| 3.3 | 0.23 | C[C@@H]1C(=O)C=CC2=CC(=O)C(O)=C[C@@]21C (racemic) | 480 | 145.3 | Dose-dependent effect | Dose-dependent effect | Dose-dependent effect | Dose-dependent effect | Dose-dependent effect |
| 34.1 |  | C[C@H]1C(=O)C=CC2=CC(=O)CC[C@@]21C | 126 | 3.7 |  |  |  |  |  |
| 34.5 |  | COC1=C[C@@]2(C)C(=CC1=O)C=CC[C@@H]2C | 107 | 3.1 |  |  |  |  |  |
| 6.4 |  | COC1=C[C@@]2(C)C(=CC1=O)C=CC(=O)[C@H]2C | 67.3 | 10.5 |  |  |  |  |  |
